The text below walks through data of ChEMBL document CHEMBL4842351, “Synthesis and evaluation of novel and potent protease activated receptor 4 (PAR4) antagonists based on a quinazolin-4(3H)-one scaffold” (Eur J Med Chem, 2021).

For test [1], the target named is T1, Proteinase-activated receptor 4 (Homo sapiens) (UniProt Q96RI0).
T1 sequence (whole entry): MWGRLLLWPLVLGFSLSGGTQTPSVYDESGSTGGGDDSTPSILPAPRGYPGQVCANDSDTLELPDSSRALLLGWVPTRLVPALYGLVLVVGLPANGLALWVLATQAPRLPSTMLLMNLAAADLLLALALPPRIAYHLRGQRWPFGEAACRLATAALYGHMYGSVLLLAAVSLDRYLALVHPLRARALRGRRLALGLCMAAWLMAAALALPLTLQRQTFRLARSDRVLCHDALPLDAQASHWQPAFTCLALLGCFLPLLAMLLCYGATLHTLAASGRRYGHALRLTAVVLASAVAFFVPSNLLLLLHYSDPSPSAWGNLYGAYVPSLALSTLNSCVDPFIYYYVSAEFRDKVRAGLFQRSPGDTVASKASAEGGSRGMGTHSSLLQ
Briefly: Antagonist activity at PAR4 in human platelet-rich plasma assessed as inhibition of PAR4 AP AYPGKF-NH2-induced platelet aggregation at 0.2 uM by photo-turbidimetry assay relative to control. The test is classed as functional. The procedure, abridged: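 Human PRP from donated blood, spun at 160×g for 15 min, then adjusted to 3×10⁸/mL with PPP (2000×g, 15 min). Compound or saline vehicle preincubated with PRP for 5 min at 37 °C. Aggregation induced by AYPGKF-NH₂; maximal aggregation measured by light transmittance for 5 min. Percent inhibition at a single point; IC50 from ≥5 concentrations by curve fitting.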

Test [2] addresses T2, Proteinase-activated receptor 4 (Homo sapiens, UniProt Q96RI0).
T2 sequence (Q96RI0 whole entry): T1 sequence (whole entry)
Briefly: Antagonist activity at human PAR4 expressed in Ga15-HEK293 cells assessed as reduction in PAR4 AP AYPGKF-NH2-induced cytosolic calcium incubated for 24 hrs by FLIPR - calcium mobilization assay. The test is classed as functional, cell-based. A digest of the protocol: (§1)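 HEK293/Gα15 cells stably expressing human PAR1, PAR2 or PAR4, seeded at 45,000 cells/well and grown for 24 h at 37 °C, 5% CO₂. Cells loaded with calcium dye for 60 min at 37 °C in the dark. Compounds diluted from DMSO in HBSS and preincubated in the dark at room temperature. Agonists: SFFLRR (PAR1), 2-furoyl-LIGRLO-NH₂ (PAR2), AYPGKF-NH₂ (PAR4). Fluorescence read on FLIPR; 10-point half-log curves; mean of ≥2 determinations.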
Background: Calcium assays in cells follow changes in intracellular calcium, usually with a dye or a luminescent sensor.

The target in test [3] is T3, Proteinase-activated receptor 1 (Homo sapiens, UniProt P25116).
T3 sequence (P25116 whole entry): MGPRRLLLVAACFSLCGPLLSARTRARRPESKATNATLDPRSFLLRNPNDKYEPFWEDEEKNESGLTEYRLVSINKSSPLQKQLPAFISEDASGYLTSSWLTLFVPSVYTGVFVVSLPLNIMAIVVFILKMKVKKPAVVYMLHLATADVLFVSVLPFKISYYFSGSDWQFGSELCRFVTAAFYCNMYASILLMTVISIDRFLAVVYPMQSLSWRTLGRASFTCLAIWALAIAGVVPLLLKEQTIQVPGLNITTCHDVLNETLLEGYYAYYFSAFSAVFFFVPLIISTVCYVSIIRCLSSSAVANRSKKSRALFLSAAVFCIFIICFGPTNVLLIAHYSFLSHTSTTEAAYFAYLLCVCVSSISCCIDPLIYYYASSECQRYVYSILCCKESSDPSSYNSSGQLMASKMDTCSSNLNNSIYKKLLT
Briefly: Antagonist activity at human PAR1 expressed in Ga15-HEK293 cells assessed as reduction in PAR1 AP SFFLRR-NH2-induced cytosolic calcium incubated for 24 hrs by FLIPR - calcium mobilization assay. The test is classed as functional, cell-based. The procedure, abridged:
as §1

The target of test [4] is T4, Proteinase-activated receptor 2 (Homo sapiens, UniProt P55085).
T4 sequence (P55085 whole entry): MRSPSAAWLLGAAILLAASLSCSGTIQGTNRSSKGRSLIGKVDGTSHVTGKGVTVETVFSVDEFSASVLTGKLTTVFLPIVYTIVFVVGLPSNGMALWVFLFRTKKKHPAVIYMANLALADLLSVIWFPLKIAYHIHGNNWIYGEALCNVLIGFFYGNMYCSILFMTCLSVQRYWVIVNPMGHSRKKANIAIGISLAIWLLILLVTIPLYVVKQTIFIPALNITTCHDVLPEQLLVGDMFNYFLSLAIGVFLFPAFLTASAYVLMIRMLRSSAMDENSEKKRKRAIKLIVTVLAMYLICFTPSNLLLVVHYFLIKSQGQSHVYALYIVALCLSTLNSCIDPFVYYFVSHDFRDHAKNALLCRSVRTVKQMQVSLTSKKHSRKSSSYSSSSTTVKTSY
Briefly: Antagonist activity at human PAR2 expressed in Ga15-HEK293 cells assessed as reduction in PAR2 AP 2-furoyl-LIGRLO-NH2-induced cytosolic calcium incubated for 24 hrs by FLIPR - calcium mobilization assay. The test is classed as functional, cell-based. A digest of the protocol:
as §1

A value given as a limit tells only on which side of the number the result lay.

Regarding `Cc1cc(-c2nc3c(s2)CCCC3)c2nc[nH]c(=O)c2c1`, in test [1] (filed as antagonist), the inhibition (usually the change of the read-out against control, counted positive when it falls) came out at 41.6%.
As to `Cc1cc(-c2nc3c(Cl)cc(Cl)cc3s2)c2ncn(C)c(=O)c2c1`, in test [1], the inhibition was 21.3%.
The same measure, in the same setting: the figure for `CCn1cnc2c(-c3nc4c(F)cc(OC)cc4s3)cc(C)cc2c1=O` is 18.8%.
In the case of `CCc1cc(-c2nc3c(Cl)cc(OC)cc3s2)c2ncn(C)c(=O)c2c1`, in test [1] (filed as antagonist), the inhibition amounted to 92.8%. Also, the IC50 – broadly, the concentration needed to halve the response being measured – in test [2] is 0.0068 µM; in test [3], greater than 3.16 µM; in test [4] it was greater than 1 µM.
For `CCOCn1cnc2c(-c3nc4c(Cl)cc(OC)cc4s3)cc(C)cc2c1=O`, in test [1] (filed as antagonist), the inhibition was 91.2%.
On the same count and under the same terms, to `Cc1cc(-c2cc3ccccc3o2)c2ncn(C)c(=O)c2c1` belongs 44.4%.
On to `Cc1cc(-c2nc3c(Cl)cc(OCCNS(=O)(=O)c4ccc(Cl)cc4)cc3s2)c2ncn(C)c(=O)c2c1`, for which, in test [1], the inhibition turned out to be 32.3%.
Consider `Cc1cc(-c2nc3c(Cl)cc(OCCNC(=O)OC(C)(C)C)cc3s2)c2ncn(C)c(=O)c2c1`, for which the inhibition in test [1] (filed as antagonist) was 54.1%.
Turning to `Cc1cc(-c2nc3c(s2)CCCC3)c2ncn(C)c(=O)c2c1`, the IC50 in test [2] was 0.0057 µM; in test [3], greater than 3.16 µM; in test [4] it was greater than 1 µM.
`Cc1cc(-c2nc3c(Cl)cc(OCCNC(=O)c4ccccc4)cc3s2)c2ncn(C)c(=O)c2c1`: in test [1] (filed as antagonist), the inhibition worked out at 94.5%.
On to `Cc1cc(-c2cccnc2)c2ncn(C)c(=O)c2c1`, for which the inhibition in test [1] stood at 1.8%.
Still for that read-out and setting: to `COc1cc(F)c2nc(-c3cccc4c(=O)n(C)cnc34)sc2c1` belongs 18.7%; to `Cc1cc(-c2nc3c(s2)CCCC3)c2nc(C)n(C)c(=O)c2c1`, 17%.
As for `CCOCn1cnc2c(-c3nc4c(s3)CCCC4)cc(C)cc2c1=O`, the inhibition in test [1] was determined as 15.1%.
Still for that read-out and setting: to `COc1cc(Cl)c2nc(-c3cccc4c(=O)n(C)cnc34)sc2c1` belongs 25.6%.
As to `COc1cc(F)c2nc(-c3cc(C)cc4c(=O)n(C)cnc34)sc2c1`, the IC50 is 0.0032 µM in test [2], greater than 3.16 µM in test [3] and greater than 1 µM in test [4].
Regarding `Cc1cc(-c2nc3c(Cl)cc4c(c3s2)OCCO4)c2ncn(C)c(=O)c2c1`, in test [1], the inhibition stood at 35.7%.
For the compound `Cc1cc(-c2nc3c(Cl)cc(OCCNS(=O)(=O)c4ccc(Cl)cc4Cl)cc3s2)c2ncn(C)c(=O)c2c1`, the inhibition in test [1] (filed as antagonist) came to 47.1%.
`CCn1cnc2c(-c3nc4c(s3)CCCC4)cc(C)cc2c1=O`: in test [1], the inhibition amounted to 26.8%.
As for `CCCCc1cc(-c2nc3c(s2)CCCC3)c2ncn(CC)c(=O)c2c1`, the inhibition in test [1] (filed as antagonist) was 9.3%.
For the compound `Cc1cc(-c2ccc(F)cc2O)c2ncn(C)c(=O)c2c1`, the inhibition in test [1] stood at 6.5%.
Same read-out and setting: to `Cc1cc(-c2nccs2)c2ncn(C)c(=O)c2c1` belongs 7.1%; to `COCn1cnc2c(-c3nc4c(s3)CCCC4)cc(C)cc2c1=O`, 35.7%.
In the case of `COc1cc(F)c2nc(-c3cc(C)cc4c(=O)n(C)c(C)nc34)sc2c1`, the inhibition in test [1] was 20.1%.
On the same count and under the same terms, the figure for `C#CCn1cnc2c(-c3nc4c(F)cc(OC)cc4s3)cc(C)cc2c1=O` is 27.7%.
Still for that read-out and setting: to `CCCCc1cc(-c2nc3c(s2)CCCC3)c2ncn(C)c(=O)c2c1` belongs 25.7%; to `COc1cc(F)c2nc(-c3cc(C)cc4c(=O)n(C(C)C)cnc34)sc2c1`, 10.2%.
`Cc1ccc(S(=O)(=O)NCCOc2cc(Cl)c3nc(-c4cc(C)cc5c(=O)n(C)cnc45)sc3c2)cc1`: the inhibition in test [1] was 30.5%.
The same measure, in the same setting: to `COc1cc(Cl)c2nc(-c3cc(C)cc4c(=O)n(C)c(C)nc34)sc2c1` belongs 39.8%.
On the same count and under the same terms, to `CCc1cc(-c2nc3c(s2)CCCC3)c2ncn(C)c(=O)c2c1` belongs 25.7%; to `COc1ccccc1-c1cc(C)cc2c(=O)n(C)cnc12`, 17.4%; to `Cc1cc(-c2ccccc2F)c2ncn(C)c(=O)c2c1`, 16%.
Same read-out and setting: to `Cc1cc(-c2nc3c(Cl)cc(OCCNS(=O)(=O)c4ccc(F)cc4)cc3s2)c2ncn(C)c(=O)c2c1` belongs 8.7%.
Take `Cc1cc(-c2nc3c(Cl)cc(OCCNS(=O)(=O)c4ccccc4)cc3s2)c2ncn(C)c(=O)c2c1`: the inhibition in test [1] came out at 17.9%.
On the same count and under the same terms, to `COc1cc(Cl)c2nc(-c3cc(C)cc4c(=O)n(C(C)C)cnc34)sc2c1` belongs 15.2%; to `Cn1cnc2c(-c3nc4c(s3)CCCC4)cccc2c1=O`, 19.8%.
As for `COCn1cnc2c(-c3nc4c(Cl)cc(OC)cc4s3)cc(C)cc2c1=O`, the inhibition in test [1] (filed as antagonist) amounted to 45.3%.
`Cc1cc(-c2nc3c(Cl)cc(OCCN)cc3s2)c2ncn(C)c(=O)c2c1`: the inhibition in test [1] amounted to 33.2%.
As for `CCn1cnc2c(-c3nc4c(Cl)cc(OC)cc4s3)cc(C)cc2c1=O`, the inhibition in test [1] was 36.5%.
Turning to `CCCCc1cc(-c2nc3c(Cl)cc(OC)cc3s2)c2ncn(C)c(=O)c2c1`, in test [1] (filed as antagonist), the inhibition was 47.6%.
Regarding `Cc1cc(-c2cccc(Cl)c2Cl)c2ncn(C)c(=O)c2c1`, the inhibition in test [1] is 34.3%.
